# Source: PubChem BioAssay
# KCNK3 inh – human KCNK3 channel inhibition, primary screen; O14649; CHO-KCNK3 thallium flux, FluxOR fluorescence; active compounds read low; B-score at 10 µM; actives 0.84% (n = 340,000);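 active = B-score under library mean minus 4 SD, starting fluorescence ratio at most library mean plus 5 SD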;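 also: more negative B-score means stronger inhibition of thallium flux through KCNK3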
# Target sequence (O14649 whole entry, looked up): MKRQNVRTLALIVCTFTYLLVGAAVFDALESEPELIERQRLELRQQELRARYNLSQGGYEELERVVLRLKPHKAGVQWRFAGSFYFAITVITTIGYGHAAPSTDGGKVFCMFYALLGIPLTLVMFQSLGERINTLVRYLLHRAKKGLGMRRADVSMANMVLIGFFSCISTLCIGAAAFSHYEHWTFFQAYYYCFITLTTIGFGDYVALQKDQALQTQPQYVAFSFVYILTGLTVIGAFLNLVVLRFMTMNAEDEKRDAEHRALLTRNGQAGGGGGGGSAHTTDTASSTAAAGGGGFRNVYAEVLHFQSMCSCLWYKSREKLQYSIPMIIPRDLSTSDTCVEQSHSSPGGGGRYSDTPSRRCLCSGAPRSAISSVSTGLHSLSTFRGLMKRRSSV
# Kir21 inh – blocks the mouse Kir2.1 inward-rectifier potassium channel; P35561; HEK293-Kir2.1, FluxOR thallium flux fluorescence; active compounds read low; B-score at 10 µM; actives 0.85% (n = 310,000); AID 1672;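 active = fluorescence ratio B-score at or below minus 3 SD of library scores, with starting-brightness B-score within 2 SD, cut at about -4.2 in these data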;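 also: channel flux triggered by added potassium and thallium sulfate stimulus; B-score of peak minus minimum fluorescence over baseline after thallium stimulus; more negative B-score means stronger Kir2.1 block with less thallium influx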
# KCNQ1 pot – human KCNQ1 channel potentiation or activation. P51787. CHO-K1 KCNQ1, thallium flux FluxOR fluorescence; active compounds read high. B-score at 10 µM. actives 0.35% (n = 310,000). AID 2648;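 active = fluorescence ratio B-score, a plate-corrected score, at least three library SD, with initial intensity B-score within 5 SD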
#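 Schedule – 37 °C overnight plating, 90-min dark dye load, 20-min compound pretreatment · System – stable KCNQ1 CHO-K1 line · Probe or stimulus – thallium- and potassium-containing depolarizing buffer · Measured by – kinetic FluxOR fluorescence, 10 s baseline plus 110 s post-stimulus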
# hERG protect – shields human hERG channel from block by proarrhythmic agents. Q12809. CHO-hERG, FluxOR thallium flux, dofetilide IC70 present. activation (rescue from dofetilide block), less the hit threshold, % at 10 µM. actives 0.51% (n = 310,000). AID 1511;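 active = activation above the mean of controls blocked by dofetilide plus 5 SD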;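 also: thallium influx through hERG after potassium depolarization seen as dye fluorescence rise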
# KCNQ1 block – inhibitors of human KCNQ1 potassium channel; P51787; CHO-K1 KCNQ1, FluxOR thallium flux fluorescence; active compounds read high; B-score at 10 µM; actives 1.3% (n = 310,000); AID 2642;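 active = compounds whose thallium flux B-score, printed positive for inhibition, exceeds three library SD while starting fluorescence stays within three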;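 also: channel opened by potassium depolarization with thallium stimulus after 20 min compound exposure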
# KCNK9 block – blocks the human KCNK9 two-pore domain potassium channel. actives 1.2% (n = 310,000). Q9NPC2. HEK293 KCNK9, FluxOR thallium flux fluorescence; active compounds read low. B-score at 10 µM. AID 488922;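 active = ratio B-score over 3 SD below the library mean, with starting fluorescence within 5 SD of its mean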;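 also: negative B-score means less thallium flux so channel inhibition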
# KCNK9 inh conf – human KCNK9 inhibitor confirmation | HEK293 KCNK9 cells, FluxOR thallium flux fluorescence | AID 492992 | inhibition, % at 10 µM | shares compounds with KCNK9 block | actives 43% (n = 4,900);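 active = thallium signal inhibited by more than 5 SD of the compound-free buffer control wells, on both duplicate plates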;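 also: 0% = assay buffer control wells without compound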
# Kir21 sel – selectivity of KCNK9 modulators against mouse Kir2.1. shares compounds with KCNK9 block. Kir2.1 cells, FluxOR thallium flux fluorescence. inhibition, % at 10 µM. actives 4% (n = 4,900);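 active = thallium signal drop more than 5 SD beyond the mean of the no-compound control wells, seen in both duplicate plates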;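 also: signal is fluorescence rise after thallium addition divided by baseline fluorescence; plate controls were assay buffer only for no effect and full block by chlorpromazine control for full effect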
# HEK293 Tl ctr – non-induced cell nonspecific activity of KCNK9 modulators | shares compounds with KCNK9 block | non-induced KCNK9-HEK293, FluxOR thallium flux | inhibition, % at 10 µM | actives 40% (n = 4,900);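 active = thallium signal drop beyond 5 SD of the untreated control mean, on both duplicate plates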;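 also: plate controls were buffer only IC0 wells for no effect and SID17386958 at its maximal inhibitory level for full effect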
# Numbers without * were called inactive; i = inactive; . = not tested or not shown. The list is not random: actives were taken first. Their share in the collection is about 3.7%.
SMILES,KCNK3 inh,Kir21 inh,KCNQ1 pot,hERG protect,KCNQ1 block,KCNK9 block,KCNK9 inh conf,Kir21 sel,HEK293 Tl ctr
CC1=NOC(=O)/C1=C\c1ccc(-c2cc(Cl)ccc2Cl)o1,i,-0.07,i,-2.9,i,i,i,i,i
O=C(NCc1ccc(-c2nc3ccccc3s2)cc1)c1ccco1,i,0.5,i,-7.3,i,i,.,.,.
CCN(C(=O)C1CCCN(c2nc(-c3ccc(OC)cc3)no2)C1)c1ccccc1F (stereo not given),i,0,i,-11.5,i,i,i,i,i
Cc1ccc(-n2nnnc2/C=C\Nc2cc(C)on2)cc1,i,1.83,i,-3.7,i,i,.,.,.
CC1=CCC[C@@H]2[C@@](C)(CC/C(C)=C/C(=O)O)[C@H](C)CC[C@@]12C,i,-0.32,i,-0.9,i,i,i,i,i
Cc1ccc(C)c(S(=O)(=O)N2CCN(Cc3cc4c(cc3O)OCO4)CC2)c1,i,.,.,.,.,.,.,.,.
O=C(NC(=S)Nc1ccccc1N1CCOCC1)c1ccco1,i,0.83,i,-9.3,i,i,.,.,.
COc1cc(Cl)c(CNC[C@H]2O[C@@H](n3cnc4c(N)ncnc43)[C@H](O)[C@@H]2O)c(Cl)c1O,i,.,.,.,.,.,.,.,.
O=C(CNC(=O)c1cccc(Cl)c1)NCC(c1cccs1)N1CCOCC1 (stereo not given),i,.,.,.,.,.,.,.,.
CN1CCN(NC(=S)Nc2ccc(OC(F)F)cc2)CC1,i,-0.92,i,-13.3,i,i,.,.,.
COc1ccc2c(c1)CCc1sc(NC(=O)c3ccco3)nc1-2,i,0.37,i,-14.4,i,-8.4*,26.5%*,i,i
O=C(O)COn1c(-c2ccc(Cl)cc2)nc2ccc(Cl)cc21,i,-0.12,i,-11.3,i,i,.,.,.
O=C(c1ccc(Cl)cc1)C1CCCN(C(=O)c2csnn2)C1 (stereo not given),i,0,i,-4.3,i,i,.,.,.
O=C(O)c1ccc(-c2nc(-c3ccc(Cl)c(Cl)c3)cs2)cc1,i,3.09,i,-1.8,i,i,i,i,i
Cc1ccccc1CNC(=O)c1ccccc1SCC(=O)NCc1ccco1,i,.,.,.,.,.,.,.,.
CC(C)(C)OC(=O)COc1cc(O)c2c(=O)cc(-c3ccccc3)oc2c1,i,-0.92,i,-9.5,10*,-11.5*,43.0%*,i,34.0%*
C=CCc1cc(C(=O)N2CCCCC2)ccc1O,i,0.49,i,-12.7,i,i,.,.,.
C/C(Sc1nnc(Cc2ccccc2)o1)=C(\O)c1ccccc1,i,.,.,.,.,.,.,.,.
CN(C)CCCN(C(=O)CCc1ccccc1)c1nc2c(F)cccc2s1,i,-2.05,i,-12.9,i,i,.,.,.
Cc1ccc(-c2cccc(C(=O)NCCc3ccccc3)n2)c2ccccc12,i,1.24,i,-12.2,i,-16.6*,75.5%*,i,32.0%*
COc1cc(C)c(/C=C(\C#N)C(=O)Nc2cccc(C)c2)cc1C(C)C,i,-1.22,i,-4.3,i,i,i,i,i
CC(OC(=O)/C=C/c1ccc2ccccc2n1)C(=O)N(C)c1ccccc1 (stereo not given),i,.,.,.,.,.,.,.,.
COC(=O)c1cc(OC)c(OC)cc1NC(=S)N1CCN(C/C=C/c2ccccc2)CC1,i,-0.56,i,-10.9,i,i,i,i,i
O=c1[nH]c(NNC(=S)NC2CCCCC2)nc2c1C1(CCCC1)Cc1ccccc1-2,i,-0.92,i,-14.1,6*,i,i,i,i
NC(=O)COC(=O)c1oc2ccccc2c1CSc1ccc(Cl)cc1,i,0.03,i,-9.8,i,i,.,.,.
SMILES,KCNK3 inh,Kir21 inh,KCNQ1 pot,hERG protect,KCNQ1 block,KCNK9 block,KCNK9 inh conf,Kir21 sel,HEK293 Tl ctr
CCC1Oc2ccc(C)cc2N(CC(=O)N(Cc2ccc(C)o2)C2CCCC2)C1=O (stereo not given),i,-2.54,i,-17.6,i,i,i,i,34.5%*
O=C(c1sc2ccccc2c1Cl)N1CCN(c2ccc(F)cc2)CC1,i,0.4,i,-0.6,i,i,i,i,i
Cc1cc(C(=O)COC(=O)c2ccc3c(c2)OCO3)c(C)n1Cc1cccs1,i,0.91,i,-5.1,i,i,i,i,i
Cc1ccc2[nH]cc(/C=C/c3cc[n+](C)cc3)c2c1,i,-15.6,i,-32.3,i,i,.,.,.
O=C(C(Cc1ccccc1)n1cccc1)N1CCN(Cc2ccccc2)CC1 (stereo not given),i,1.58,i,-22.1,i,i,.,.,.
Cc1cccc(NC(=O)Nc2ccc(Cl)cc2)n1,i,1.02,i,-9.1,i,i,.,.,.
FC(F)(Cl)c1nnc2ccc(Sc3ccccn3)nn12,i,-0.04,i,-5.0,i,i,.,.,.
CCc1nnc(NC(=O)C2Cc3ccccc3CN2S(=O)(=O)c2c(C)c(C)cc(C)c2C)s1 (stereo not given),i,-1.83,i,-7.2,i,-12.7*,i,i,31.5%*
COC(=O)c1c(NS(=O)(=O)c2ccc(C)cc2)sc2c1CCC(C)C2 (stereo not given),i,.,.,.,.,.,.,.,.
CCOC(=O)C1=C(C)N=C2SC(C)C(=O)N2C1c1cccc(F)c1 (stereo not given),i,-0.02,i,-13.9,6*,-16.6*,64.5%*,i,60.5%*
Cc1cc(C(=O)CSc2nc3ccc(Cl)cc3[nH]2)c(C)n1C,i,-0.72,i,-15.9,i,i,.,.,.
